The source of these data is ChEMBL document CHEMBL1932935, “Synthesis and biological effects of some kynurenic acid analogs” (Bioorg Med Chem, 2011).

Activity calls are given as the source filed them. The rule behind the calls is not given here.

One series concerns Hippocampus. Nature of the series: Antiexcitatory activity in rat hippocampus pyramidal CA1 region assessed as reduction in field excitatory postsynaptic potential at 16 uM by electrophysiologic method. Format: functional. In a few lines: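 Acute rat hippocampal slices; recording solution ACSF with 3 mM CaCl2 and 1.5 mM MgSO4, 1.5–2 mL/min flow, 34 °C. Schaffer collaterals stimulated; fEPSP amplitude recorded in CA1 pyramidal layer before, during and after bath application of compound in ACSF. Amplitudes normalized to 10-min control period; four slices per compound.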

For series [1], the system named is Rattus norvegicus. Description: Inhibition of NMDA in intraperitoneally dosed Wistar rat hippocampus pyramidal CA1 region assessed as reduction in amplitude of population spike by electrophysologic method. It is filed as functional, organism-based.
In series [2] the test system is Mus musculus. Nature of the series: Toxicity in C57/BL6 mouse assessed as effect on ambulation time dosed intraperitoneally equimolar to 200 mg/kg KYNA-1 as single dose measured after 2 hrs by open field test. The note with it: in vivo, ip. The arrangement: dose 200 mg/kg, route intraperitoneal. It is filed as organism-based, C57Bl/6. Put shortly: (§1)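 Six-week-old male C57Bl/6 mice, dosed ip once daily at 5 mL/kg in distilled water adjusted to pH 6.5; saline controls. Acute testing was 2 h after a single dose; chronic testing was on day 9, 2 h after the last of 9 daily doses. Each mouse was placed in a black open-field box (48×48×40 cm) and video-tracked for 5 min, scoring ambulation time, mean velocity and rearings.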

The subject of series [3] is Mus musculus. Nature of the series: Toxicity in C57/BL6 mouse assessed as effect on ambulation time dosed intraperitoneally equimolar to 200 mg/kg KYNA-1 for 9 days measured after 2 hrs post last dose by open field test. It is filed as organism-based, C57Bl/6. Details: dose 200 mg/kg, route intraperitoneal. The note with it: in vivo, ip. In a few lines: as §1
For series [4], the system named is Mus musculus. Description: Toxicity in C57/BL6 mouse assessed as decrease in number of rearings dosed intraperitoneally equimolar to 200 mg/kg KYNA-1 for 9 days measured after 2 hrs post last dose by open field test. Format: organism-based, C57Bl/6. The arrangement: dose 200 mg/kg, route intraperitoneal. The note with it: in vivo, ip. Put shortly:
as §1

Series [5] has as its system Mus musculus. Description: Toxicity in C57/BL6 mouse assessed as effect on movement velocity dosed intraperitoneally equimolar to 200 mg/kg KYNA-1 for 9 days measured after 2 hrs post last dose by open field test. It is filed as organism-based, C57Bl/6. The arrangement: dose 200 mg/kg, route intraperitoneal. As to conditions: in vivo, ip. In a few lines: as §1
For series [6], the system named is Mus musculus. Nature of the series: Toxicity in C57/BL6 mouse assessed as effect on movement velocity dosed intraperitoneally equimolar to 200 mg/kg KYNA-1 as single dose measured after 2 hrs by open field test. Format: organism-based, C57Bl/6. Details: dose 200 mg/kg, route intraperitoneal. As to conditions: in vivo, ip. Put shortly: as §1
In series [7] the test system is Mus musculus. Description: Toxicity in C57/BL6 mouse assessed as decrease in number of rearings dosed intraperitoneally equimolar to 200 mg/kg KYNA-1 as single dose measured after 2 hrs by open field test. It is filed as organism-based, C57Bl/6. Details: dose 200 mg/kg, route intraperitoneal. As to conditions: in vivo, ip. Put shortly:
as §1

Series [8] relates to Rattus norvegicus. Description: Inhibition of NMDA in Wistar rat hippocampus pyramidal CA1 region assessed as reduction in amplitude of population spike at 200 mg/kg/day, ip up to 90 mins by electrophysologic method. Format: functional. As to conditions: 1.5 h, read-out: INH, route intraperitoneal.
Series [9] has as its system Mus musculus. Nature of the series: Toxicity in C57/BL6 mouse assessed as effect on movement velocity at 200 mg/kg, ip administered as single dose measured after 2 hrs by open field test. It is filed as organism-based, C57Bl/6. The arrangement: dose 200 mg/kg, route intraperitoneal. As to conditions: in vivo. In a few lines:
as §1

Series [10] concerns Mus musculus. Nature of the series: Toxicity in C57/BL6 mouse assessed as effect on ambulation time at 200 mg/kg, ip administered as single dose measured after 2 hrs by open field test. Details: dose 200 mg/kg, route intraperitoneal. As to conditions: in vivo. Format: organism-based, C57Bl/6. In a few lines:
as §1

The subject of series [11] is Mus musculus. Description: Toxicity in C57/BL6 mouse assessed as decrease in number of rearings at 200 mg/kg, ip for 9 days measured after 2 hrs post last dose by open field test. It is filed as organism-based, C57Bl/6. Details: dose 200 mg/kg, route intraperitoneal. The note with it: in vivo. Put shortly: as §1
Series [12] concerns Mus musculus. Nature of the series: Toxicity in C57/BL6 mouse assessed as decrease in number of rearings at 200 mg/kg, ip administered as single dose measured after 2 hrs by open field test. Details: dose 200 mg/kg, route intraperitoneal. The note with it: in vivo. It is filed as organism-based, C57Bl/6. In a few lines: as §1
The test system of series [13] is Rattus norvegicus. Description: Inhibition of NMDA in Wistar rat hippocampus pyramidal CA1 region assessed as reduction in amplitude of population spike at 200 mg/kg/day, ip measured up to 60 mins by electrophysologic method. The note with it: 1 h, read-out: INH, route intraperitoneal. Format: functional.
Series [14] concerns Mus musculus. Description: Toxicity in C57/BL6 mouse assessed as effect on movement velocity at 200 mg/kg, ip for 9 days measured after 2 hrs post last dose by open field test. Format: organism-based, C57Bl/6. The arrangement: dose 200 mg/kg, route intraperitoneal. As to conditions: in vivo. Put shortly:
as §1

Series [15] concerns Mus musculus. Nature of the series: Toxicity in C57/BL6 mouse assessed as effect on ambulation time at 200 mg/kg, ip for 9 days measured after 2 hrs post last dose by open field test. It is filed as organism-based, C57Bl/6. Details: dose 200 mg/kg, route intraperitoneal. The note with it: in vivo. In a few lines: as §1

Regarding `O=C(NCCN1CCCC1)c1cc(=O)c2ccccc2[nH]1`, in the series with Hippocampus, the result was inactive.

`CN(C)CCCNC(=O)c1cc(=O)c2ccccc2[nH]1`: the outcome in the series with Hippocampus was inactive. The inhibition result with Rattus norvegicus [1] is “inactive”.

As for `O=C(c1cc(=O)c2ccccc2[nH]1)N1CCNCC1`, in the series with Hippocampus, the result was inactive.

For `CN(C)CCCNC(=O)c1cc(O)c2ccccc2n1.Cl`, the Activity entry in the series on Mus musculus [2], in the series with Mus musculus [3], in the series on Mus musculus [4], with Mus musculus [5], in the series on Mus musculus [6] and in the series with Mus musculus [7] was “Non-toxic” each time.

As for `CN(C)CCNC(=O)c1cc(O)c2ccccc2n1.Cl`, the inhibition in vivo at 200 mg/kg/day in the series with Rattus norvegicus [8] amounted to 30%; in the series with Rattus norvegicus [13] it was 25%. Also, the Activity in the series on Hippocampus is 50%; in the series with Mus musculus [9] it was “Non-toxic”; with Mus musculus [10], “Non-toxic”; with Mus musculus [11], “Non-toxic”; in the series on Mus musculus [12] it was “Toxic”; in the series with Mus musculus [14] it was “Non-toxic”. In the series on Mus musculus [15], the Activity result was “Non-toxic”.

`O=C(O)c1cc(=O)c2ccccc2[nH]1` [TRANSTORINE]: in the series on Hippocampus, the Activity stood at 70%.

Take `O=C(c1cc(=O)c2ccccc2[nH]1)N1CCN(Cc2ccccc2)CC1`: the outcome with Hippocampus was inactive.

Turning to `CN1CCN(C(=O)c2cc(=O)c3ccccc3[nH]2)CC1`, in the series with Hippocampus, the outcome was inactive.

Regarding `Nc1ccccc1C(=O)C[C@H](N)C(=O)O.O=S(=O)(O)O`, the outcome with Hippocampus was inactive. Moreover, the Activity result with Mus musculus [2] was “Non-toxic”; in the series on Mus musculus [3], “Non-toxic”; in the series on Mus musculus [4] it was “Toxic”; in the series with Mus musculus [5] it was “Non-toxic”; with Mus musculus [6] it was “Non-toxic”; in the series on Mus musculus [7] it was “Toxic”.

Take `Cl.O=C(NCCN1CCCC1)c1cc(O)c2ccccc2n1`: the Activity result in the series with Mus musculus [2], in the series on Mus musculus [3], with Mus musculus [4], with Mus musculus [5], in the series with Mus musculus [6] and in the series with Mus musculus [7] was “Non-toxic” throughout.

As for `CCN(CC)CCNC(=O)c1cc(=O)c2ccccc2[nH]1`, the result in the series on Hippocampus was inactive.

`O=C(NCCN1CCOCC1)c1cc(=O)c2ccccc2[nH]1`: the outcome in the series on Hippocampus was inactive.

On to `CN1CCCCC1CNC(=O)c1cc(=O)c2ccccc2[nH]1` (centres undefined), for which the outcome in the series on Hippocampus was inactive.

As for `O=C(NCCN1CCCCC1)c1cc(=O)c2ccccc2[nH]1`, in the series on Hippocampus, the result was inactive.
